Screening results deposited in PubChem BioAssay by Johns Hopkins Ion Channel Center.
RGS4 block: inhibitors of human RGS4; P49798; HEK293 M3R/RGS4 inducible, Fluo-4 calcium flux; active compounds read high; triggered by carbachol at its EC20; B-score at 10 µM; 310,000 tested, 0.45% active; AID 463165;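 active means B-score, a plate-corrected calcium signal, over three deviations above library mean, with baseline fluorescence within five deviations of library mean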;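 further: RGS4 expression induced by doxycycline in cells with stable M3 receptor; B-score is computed from the integrated fluorescence ratio over baseline after carbachol; higher B-score means a larger calcium signal and so more RGS4 inhibition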
Target sequence (P49798 whole entry, looked up): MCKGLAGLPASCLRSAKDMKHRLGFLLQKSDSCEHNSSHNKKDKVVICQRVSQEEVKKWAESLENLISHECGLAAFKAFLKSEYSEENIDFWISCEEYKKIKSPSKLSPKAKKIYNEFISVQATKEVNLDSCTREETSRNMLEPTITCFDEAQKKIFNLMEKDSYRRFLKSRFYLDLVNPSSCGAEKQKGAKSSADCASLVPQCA
MrgX1 antag: antagonists of human MrgX1 receptor. Q96LB2. 310,000 tested, 1.3% active. B-score at 10 µM. MRGX1-HEK293 calcium flux, Fluo-4, BAM8-22 antagonism; active compounds read low;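 active means calcium-response B-score plate-corrected more than 3 library SD below zero, starting fluorescence within 5 deviations, no agonist response on first addition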;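 further: peak minus trough fluorescence over baseline after final BAM8-22 challenge near maximal dose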
Target sequence (Q96LB2 whole entry, looked up): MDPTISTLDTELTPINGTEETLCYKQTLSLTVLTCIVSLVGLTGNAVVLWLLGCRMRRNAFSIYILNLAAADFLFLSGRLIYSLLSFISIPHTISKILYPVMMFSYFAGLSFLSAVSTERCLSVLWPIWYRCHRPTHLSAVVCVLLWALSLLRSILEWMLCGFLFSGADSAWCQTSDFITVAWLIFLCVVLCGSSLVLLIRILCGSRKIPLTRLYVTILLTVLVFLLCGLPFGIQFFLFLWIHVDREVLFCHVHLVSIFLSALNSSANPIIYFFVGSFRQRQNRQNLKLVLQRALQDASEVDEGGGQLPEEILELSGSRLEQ
MrgX1 PAM: allosterically activates human MrgX1 receptor signaling. Q96LB2. MrgX1-HEK293, Fluo-4 calcium flux, FDSS; active compounds read high. B-score at 10 µM. 310,000 tested, 0.63% active;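 active means plate-corrected calcium response at least 3 library SD above typical, normal starting fluorescence, not activating the receptor alone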;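 further: compound read alongside a low EC10 to EC30 dose of BAM8-22 agonist; peak minus trough fluorescence over baseline measured at the second addition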
MrgX1 agonist: agonists of human MrgX1 receptor. 310,000 tested, 0.44% active. AID 588627. MrgX1-HEK293 cells, Fluo-4 calcium fluorescence, agonist mode; active compounds read high. Q96LB2. B-score at 10 µM;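 active means calcium response B-score plate-corrected fluorescence ratio at least 3 library SD, with starting fluorescence B-score inside 5 SD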
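Assay system: MrgX1-expressing HEK293 cells / Amount: fifteen thousand cells per well / Doses: test compound in the initial addition of three / Timing: cells plated overnight, dye loaded 0.5 h 37 °C, 0.5 h room temperature / Technique: kinetic calcium dye fluorescence, Fluo-4 NW / Control set: positive and negative controls per plate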
Kir21 inh: blocks the mouse Kir2.1 inward-rectifier potassium channel; B-score at 10 µM; 310,000 tested, 0.85% active; HEK293-Kir2.1, FluxOR thallium flux fluorescence; active compounds read low;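 active means fluorescence ratio B-score at or below minus 3 SD of library scores, with starting-brightness B-score within 2 SD, cut at about -4.2 in these data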;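 further: channel flux triggered by added potassium and thallium sulfate stimulus; B-score of peak minus minimum fluorescence over baseline after thallium stimulus; more negative B-score means stronger Kir2.1 block with less thallium influx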
RGS4 pot: potentiators or activators of RGS4; HEK293 M3R/inducible RGS4, carbachol calcium flux Fluo4; active compounds read low; AID 463111; 310,000 tested, 0.92% active; B-score at 10 µM;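 active means B-score of the integrated calcium signal more than 4 SD below the library mean, with starting fluorescence not abnormally high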;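 further: negative B-score means reduced calcium response which marks RGS4 activation or potentiation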
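test system = M3R-expressing HEK293 line, RGS4 induced by doxycycline | probe or stimulus = carbachol at ECmax as muscarinic agonist stimulus | timing = dye loading 30 min 37 °C, buffer rest 30 min RT | signal = calcium dye Fluo4 fluorescence | evaluation = B score from integrated fluorescence ratio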
A number is an active result. In the library only some 4.1% were active in any assay of this set; here they are far more common.

Screening Cc1ccc(N=Nc2cc(C)ccc2O)c(C)c1 returned RGS4 block inactive, MrgX1 antag inactive, MrgX1 PAM inactive, MrgX1 agonist inactive, Kir21 inh inactive and RGS4 pot inactive.
For CC1CCN(CCCOc2ccc(Cl)cc2Br)CC1 the results were RGS4 block inactive, MrgX1 antag inactive, MrgX1 PAM inactive, MrgX1 agonist inactive, Kir21 inh -4.46 and RGS4 pot inactive.
Screening CC(C(=O)NCC1(c2ccccc2)CCCC1)N1CCOCC1 (centres undefined) returned RGS4 block inactive, MrgX1 antag inactive, MrgX1 PAM inactive, MrgX1 agonist inactive, Kir21 inh inactive and RGS4 pot inactive.
For OCCNCc1cccc(OCc2ccc(Cl)cc2)c1 the results were RGS4 block inactive, MrgX1 antag inactive, MrgX1 PAM inactive, MrgX1 agonist inactive, Kir21 inh -8.7 and RGS4 pot inactive.
`CC(=O)Nc1ccc2ccccc2c1` gave RGS4 block inactive, MrgX1 antag inactive, MrgX1 PAM inactive, MrgX1 agonist inactive, Kir21 inh inactive and RGS4 pot inactive.
Screening Cc1cccc(-n2cnc3cc([N+](=O)[O-])ccc32)c1 returned RGS4 block inactive, MrgX1 antag inactive, MrgX1 PAM 8.2, MrgX1 agonist inactive, Kir21 inh inactive and RGS4 pot inactive.
`Cc1ccc(S(=O)(=O)Nc2cc(C(C)C)c(O)cc2C)cc1` gave RGS4 block inactive, MrgX1 antag inactive, MrgX1 PAM inactive, MrgX1 agonist inactive, Kir21 inh -6.47 and RGS4 pot inactive.
For CC(C)C1OC2c3cccc4cccc(c34)C2N1c1ccccc1 (centres undefined) the results were RGS4 block inactive, MrgX1 antag inactive, MrgX1 PAM inactive, MrgX1 agonist 39, Kir21 inh inactive and RGS4 pot inactive.
For COc1ccc(CNC(=O)CSCc2c(F)cccc2Cl)cc1 the results were RGS4 block inactive, MrgX1 antag inactive, MrgX1 PAM inactive, MrgX1 agonist inactive, Kir21 inh inactive and RGS4 pot inactive.
Screening CCN(Cc1ccccc1)C(=O)CSc1nc(C)cc(C)c1C#N returned RGS4 block inactive, MrgX1 antag inactive, MrgX1 PAM inactive, MrgX1 agonist inactive, Kir21 inh -4.7 and RGS4 pot inactive.
CC[N+](CC)(CC)CCOc1ccc(/C=C/c2ccccc2)cc1 was read as MrgX1 antag -5.1, MrgX1 PAM inactive and MrgX1 agonist inactive.
For O=c1oc2ccccc2c(Nc2ccc(Cl)cc2)c1[N+](=O)[O-] the results were RGS4 block inactive, MrgX1 antag inactive, MrgX1 PAM inactive, MrgX1 agonist inactive, Kir21 inh inactive and RGS4 pot inactive.
Screening COC(=O)c1cc(NS(=O)(=O)c2ccc(F)cc2)ccc1N1CCOCC1 returned RGS4 block inactive, MrgX1 antag inactive, MrgX1 PAM inactive, MrgX1 agonist inactive, Kir21 inh inactive and RGS4 pot inactive.
For c1ccc(COn2nnc3ccccc32)c(COn2nnc3ccccc32)c1 the results were RGS4 block inactive, MrgX1 antag inactive, MrgX1 PAM inactive, MrgX1 agonist inactive, Kir21 inh -5.7 and RGS4 pot inactive.
For COc1cccc(CNc2cccc3cccnc23)c1O the results were RGS4 block inactive, MrgX1 antag inactive, MrgX1 PAM 15, MrgX1 agonist inactive, Kir21 inh inactive and RGS4 pot inactive.
Screening CCn1c2ccccc2c2cc(NC(=O)c3coc(=O)c(Br)c3)ccc21 returned RGS4 block inactive, MrgX1 antag inactive, MrgX1 PAM inactive, MrgX1 agonist inactive, Kir21 inh inactive and RGS4 pot inactive.
CCc1cccc(CC)c1C(O)c1cccnc1 (centres undefined) was read as RGS4 block inactive, MrgX1 antag inactive, MrgX1 PAM inactive, MrgX1 agonist inactive, Kir21 inh -4.6 and RGS4 pot inactive.
Screening O=C1C(C=NCc2ccncc2)=C(O)c2ccccc21 returned RGS4 block inactive, MrgX1 antag inactive, MrgX1 PAM inactive, MrgX1 agonist inactive, Kir21 inh inactive and RGS4 pot inactive.
Screening C=CCN1C=C2C(=O)C(C)(OC(=O)CCC(=O)OC)C(=O)C=C2C=C1C1CC1 (centres undefined) returned RGS4 block inactive, MrgX1 antag inactive, MrgX1 PAM inactive, MrgX1 agonist inactive, Kir21 inh inactive and RGS4 pot inactive.
Screening CC(C)(C)C(=O)C(Cl)C(=O)Nc1ccccc1 (centres undefined) returned RGS4 block 45, MrgX1 antag inactive, MrgX1 PAM inactive, MrgX1 agonist inactive, Kir21 inh inactive and RGS4 pot inactive.
`NN1C(=O)/C(=C2/Sc3ccccc3N2CCCS(=O)(=O)O)SC1=S` gave RGS4 block inactive, MrgX1 antag inactive, MrgX1 PAM inactive, MrgX1 agonist inactive, Kir21 inh inactive and RGS4 pot inactive.
`Cc1ccc(NC(=O)/C=C/c2ccc3c(c2)OCO3)cc1S(=O)(=O)N1CCOCC1` gave RGS4 block inactive, MrgX1 antag inactive, MrgX1 PAM inactive, MrgX1 agonist inactive, Kir21 inh inactive and RGS4 pot inactive.
`COc1ccc(CNC(=O)CN(C)Cc2ccc(SC)cc2)cc1` gave RGS4 block inactive, MrgX1 antag inactive, MrgX1 PAM inactive, MrgX1 agonist inactive, Kir21 inh -6.8 and RGS4 pot inactive.
`CCn1c(C)c(C(C)=O)c(N2CCN(C(c3ccccc3)c3ccccc3)CC2)nc1=S` gave RGS4 block inactive, MrgX1 antag inactive, MrgX1 PAM inactive, MrgX1 agonist inactive, Kir21 inh inactive and RGS4 pot -7.4.
CNC(=O)COC(=O)/C=C/c1cccs1 was read as RGS4 block inactive, MrgX1 antag inactive, MrgX1 PAM 6.5, MrgX1 agonist inactive, Kir21 inh inactive and RGS4 pot inactive.
Screening COc1ccc(/C=N/OC/C(O)=C(\C#N)c2nc3ccccc3[nH]2)cc1 returned RGS4 block inactive, MrgX1 antag -5.6, MrgX1 PAM inactive, MrgX1 agonist inactive, Kir21 inh inactive and RGS4 pot inactive.
For CCC(C)(C)NC(=O)CN(Cc1cccs1)C(=O)CNS(=O)(=O)c1ccc(C)cc1 the results were RGS4 block inactive, MrgX1 antag inactive, MrgX1 PAM inactive, MrgX1 agonist inactive, Kir21 inh inactive and RGS4 pot inactive.
For CC(C)C(=O)Nc1cccc(-c2cn3ccccc3n2)c1 the results were RGS4 block inactive, MrgX1 antag inactive, MrgX1 PAM inactive, MrgX1 agonist inactive, Kir21 inh inactive and RGS4 pot inactive.
